XiGFP reactiv – X-chromosome reactivation activator | XiGFP mouse fibroblasts, % GFP-positive cells imaging, 3 d; cells co-treated with 5-aza-dC sensitizer; scaled so ellipticine positive control = 100% | activation, % at 7.58 µM | 360,000 tested, 0.055% active | AID 743238;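 active = mean normalized replicate activation at least 10% and every replicate at or above 10%; inconclusive = only one of the two criteria met; inactive = mean below 10% and not all replicates reach 10%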;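 also: 0% = median of on-plate neutral control wells and 100% = ellipticine 6 µM median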
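Material: XiGFP fibroblasts, SV40-immortalized. Buffer or medium: DMEM plus 5-aza-dC sensitizer. Compound: single concentration per compound, delivered by pin transfer. Times: 3 days compound exposure. Controls: ellipticine 6 µM.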
Wnt act – Wnt/beta-catenin pathway activation | Wnt/beta-catenin reporter cell assay, activator, plate reader | activation, % at 9.35 µM | 300,000 tested, 1.2% active; in the data active = activation above about 30%, passing the limit was not always enough; inconclusive = no clear call, values can overlap the other calls;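 also: 0% = neutral control wells and 100% = positive control wells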
MITF act – increases MITF-driven TRPM1 promoter luciferase signal; SK-MEL-5 TRPM1-promoter luciferase, 24 h; % of positive control, neutral wells = 0; activation, % at 12.5 µM; 300,000 tested, 0.75% active;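 active = mean activation of at least 80% with every replicate also reaching 80%; inconclusive = mean reaches 80% but some replicate falls short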;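 also: 0% = neutral control wells and 100% = parthenolide positive control wells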
Vif imaging – HIV Vif inhibition. HEK293T cells, Vif self-association by quenched fluorescence, imaging, 24 h. inhibition, % at 7.49 µM. 340,000 tested, 0.35% active. AID 602346; in the data active = inhibition above about 50%, passing the limit was not always enough; inconclusive = no clear call, values can overlap the other calls; inactive = below about 31%
esBAF inh – SWI/SNF esBAF complex inhibition. AID 602393. 350,000 tested, 2% active. reporter increase, % at 12.5 µM. mouse ES cells, Bmi1-luciferase knock-in reporter, 24 h; 100% = twice the neutral-well signal; in the data active = activation above about 40%; inconclusive = no clear call, values can overlap the other calls;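 also: 0% = median of the plate's neutral control wells and 100% = double that signal; a rise in the Bmi1 reporter signal indicates esBAF inhibition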
Numbers without * were called inactive. This is a sample that favours compounds with a hit; in the whole collection about 2.6% have one here.

What do the screens show for `Cc1ccc(NC(=O)C(=O)NC2CCCCC2)cc1`?
MITF act: inconclusive; Vif imaging: -1; esBAF inh: 24

What do the screens show for `O=C(NCC[C@H]1CC[C@H](NC(=O)C2CCCCC2)[C@@H](CO)O1)c1ccc(F)cc1`?
XiGFP reactiv: 0; esBAF inh: 1

Results for Cc1ccc(NC(=O)c2cn(-c3cccc(C)n3)cn2)cc1 ?
MITF act: 106*; Vif imaging: -5; esBAF inh: 26

Results for CCC(=O)NC[C@H]1[C@@H](c2ccc(-c3ccccc3)cc2)[C@@H](CO)N1C(=O)C1CC1 ?
XiGFP reactiv: 0; esBAF inh: 7

What do the screens show for `CO[C@H]1CN(C)C(=O)c2cc(NC(=O)c3ccc(F)cc3)ccc2OC[C@@H](C)N(C(=O)CC2CC2)C[C@@H]1C`?
XiGFP reactiv: 0; esBAF inh: 3

How did CCCn1c(N)c(N(CCOC)C(=O)c2ccc([N+](=O)[O-])cc2Cl)c(=O)[nH]c1=O do in these assays?
XiGFP reactiv: 0; Wnt act: 0; Vif imaging: 67*; esBAF inh: -5

How did Cn1nc(C(F)(F)F)cc1-c1ccc(S(N)(=O)=O)s1 do in these assays?
XiGFP reactiv: 0; Wnt act: 23; MITF act: 72; Vif imaging: -10; esBAF inh: 52*

What do the screens show for `O=c1c2cc(-c3ccccc3)sc2nc2n1CCC2`?
XiGFP reactiv: 0; Wnt act: 60*

What do the screens show for `CN(C)CCCNC(=O)C[C@H]1CC[C@@H]2[C@H](COC[C@H](O)CN2CC2CCCCC2)O1`?
XiGFP reactiv: 0

How did O=C(N/N=C/c1cccc2ccccc12)c1ccccc1Cl do in these assays?
XiGFP reactiv: 0; Wnt act: 4; Vif imaging: -12; esBAF inh: 13

Results for CN(C)c1cccc(-c2csc(N3CCC(C(N)=O)CC3)n2)c1 ?
XiGFP reactiv: 0; Wnt act: 33*; MITF act: 83*; Vif imaging: 2; esBAF inh: 60*

What do the screens show for `CCCN1C[C@@H](C)[C@@H](OC)CN(C)C(=O)c2cc(NS(=O)(=O)CC)ccc2OC[C@@H]1C`?
XiGFP reactiv: 1; esBAF inh: -2

What do the screens show for `CCc1ccc2[nH]c3nc(SCC(=O)NNC(=O)c4ccc(C(C)(C)C)cc4)nnc3c2c1`?
Vif imaging: 90*; esBAF inh: 7

How did Fc1ccc(N2CCN(c3cnc4ccccc4n3)CC2)cc1 do in these assays?
XiGFP reactiv: 0; Wnt act: 42*; MITF act: 61; Vif imaging: 12; esBAF inh: 11

Results for CSc1ccc(/C=C/C(=O)c2ccc(O)cc2)cc1 ?
MITF act: 94*; Vif imaging: 0

Results for COc1cccc(NC(=O)N[C@H]2C=C[C@H](CC(=O)Nc3ccccc3)O[C@@H]2CO)c1 ?
XiGFP reactiv: 0; esBAF inh: -4

What do the screens show for `Cc1ccc(N/C=C/C(=O)c2ccco2)c(O)c1`?
XiGFP reactiv: 0; Wnt act: 56*; MITF act: 53; Vif imaging: -2; esBAF inh: inconclusive

What do the screens show for `CCN(CC)C(=O)c1ccc(COc2ccc(Cl)c(C)c2)o1`?
XiGFP reactiv: 0; Wnt act: 1; Vif imaging: -13; esBAF inh: 78*

How did O=C(CC1CC1)Nc1ccc2c(c1)[C@@H]1C[C@@H](CC(=O)N3CCCCC3)O[C@H](CO)[C@@H]1O2 do in these assays?
XiGFP reactiv: 1; esBAF inh: 0

Results for CC(=O)c1c(C)[nH]c(C(=O)OCC(=O)NCCc2ccc(F)cc2)c1C ?
Wnt act: -4; MITF act: 4; esBAF inh: 5

Results for Cc1ccc(Oc2cc(-n3nc(C)cc3C)ncn2)cc1 ?
MITF act: 62; Vif imaging: -12; esBAF inh: 48*

What do the screens show for `Cc1ccsc1C(=O)Nc1ccc(OCc2ccccc2)cc1`?
XiGFP reactiv: 0; Wnt act: 17; MITF act: 55; Vif imaging: -12; esBAF inh: 54*

How did Cc1cc2nc(Cl)c(Cl)nc2cc1C do in these assays?
XiGFP reactiv: 0; Wnt act: -2; MITF act: 0; Vif imaging: 67*

Assay outcomes as filed in PubChem.
